ChEMBL document CHEMBL3407342, “Prodrugs of reverse fosmidomycin analogues” (J Med Chem, 2015)

Assays:
[1] = system: Plasmodium falciparum; assay: Antiplasmodial activity against blood stage forms of multidrug-resistant Plasmodium falciparum Dd2 incubated for 3 days by HRP2 detection based ELISA method; type: functional, organism-based; conditions: Dd2, 72 h
Method in brief: (§1)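 Asexual blood-stage P. falciparum kept in continuous culture. Proliferation read by HRP2 ELISA. Each test used 12 serial dilutions. Values are means of at least two independent experiments, each run in duplicate.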

[2] = Inhibition of recombinant Plasmodium falciparum IspC using [3,4,5-13C3]1-Deoxy-D-xylulose 5-phosphate substrate by photometric assay
Method in brief: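 Pf IspC inhibition values are mean ± SD from nine or more data points, obtained by nonlinear regression analysis.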

[3] = system: Plasmodium falciparum; assay: Antiplasmodial activity against blood stage forms of chloroquine-sensitive Plasmodium falciparum D10 incubated for 3 days by HRP2 detection based ELISA method; type: functional, organism-based; conditions: D10, 72 h; method in brief: as §1
[4] = system: Plasmodium berghei; assay: Antimalarial activity against Plasmodium berghei infected in NMRI mouse assessed as reduction in parasitemia at 50 mg/kg, po qd for 4 days starting 4 hrs post infection measured on 96 hrs post infection relative to control; type: functional; set-up: scale not given: the % may be the effect or the level left
Method in brief: (§2)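 Peters 4-day suppressive test in P. berghei-infected mice, 50 mg/kg once daily orally or intraperitoneally at 4, 24, 48 and 72 h after infection. Compound dissolved or suspended in 70:30 Tween 80/ethanol, then diluted 10× with water. Groups of 3 mice. Blood taken on day 4 (96 h). Activity is the difference in mean % parasitaemia between control and treated groups, as a percent of control.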

[5] = system: Plasmodium falciparum; assay: Antimalarial activity against Plasmodium falciparum infected in SCID mouse engrafted with human erythrocytes assessed as reduction in parasitemia at 50 mg/kg, ip qd for 4 days relative to control; type: functional; set-up: scale not given: the % may be the effect or the level left; conditions: route intraperitoneal
Method in brief: (§3)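 P. falciparum SCID mouse model with treated groups of 2 mice and a control group of 5. Dosed orally or intraperitoneally once daily on days 3, 4, 5 and 6 after infection. Blood collected on day 4 after the first treatment; parasitized erythrocytes counted as % relative to control.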

[6] = system: HeLa; assay: Cytotoxicity against human HeLa cells; type: cell-based
Method in brief: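 HeLa cytotoxicity values are the mean of two duplicate determinations.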

[7] = Selectivity index, ratio of IC50 for human HeLa cells to IC50 for blood stage forms of multidrug-resistant Plasmodium falciparum Dd2; type: toxicity, cell-based; conditions: HeLa cells versus blood stage Plasmodium falciparum Dd2, read-out: Ratio IC50
Method in brief: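 Index computed as HeLa cell IC50 divided by P. falciparum Dd2 IC50. HeLa values are means of two duplicate determinations.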

[8] = system: Plasmodium berghei; assay: Antimalarial activity against Plasmodium berghei infected in NMRI mouse assessed as reduction in parasitemia at 50 mg/kg, ip qd for 4 days starting 4 hrs post infection measured on 96 hrs post infection relative to control; type: functional; set-up: scale not given: the % may be the effect or the level left; conditions: route intraperitoneal; method in brief: as §2
[9] = system: Plasmodium berghei; assay: Antimalarial activity against Plasmodium berghei infected in NMRI mouse assessed as mean survival time at 50 mg/kg, ip qd for 4 days starting 4 hrs post infection measured on 96 hrs post infection (reference value: 4 days); type: functional; conditions: route intraperitoneal
Method in brief: (§4)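 Standard 4-day Peters test in P. berghei-infected mice. Compounds dissolved or suspended in 70:30 Tween 80/ethanol, then diluted 10× with water. Given at 50 mg/kg once daily, orally or intraperitoneally, at 4, 24, 48 and 72 h postinfection (n = 3 mice per group). Blood collected at 96 h. Mean survival time reported; […].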

[10] = system: Plasmodium berghei; assay: Antimalarial activity against Plasmodium berghei infected in NMRI mouse assessed as mean survival time at 50 mg/kg, po qd for 4 days starting 4 hrs post infection measured on 96 hrs post infection (reference value: 4 days); type: functional; method in brief: as §4
[11] = system: Plasmodium falciparum; assay: Antiplasmodial activity against blood stage forms of chloroquine-sensitive Plasmodium falciparum 3D7 incubated for 3 days by HRP2 detection based ELISA method; type: functional, organism-based; conditions: 3D7, 72 h; method in brief: as §1
[12] = system: Plasmodium falciparum; assay: Antimalarial activity against Plasmodium falciparum infected in SCID mouse engrafted with human erythrocytes assessed as reduction in parasitemia at 50 mg/kg, po qd for 4 days relative to control; type: functional; set-up: scale not given: the % may be the effect or the level left; method in brief: as §3
[13] = system: Plasmodium berghei; assay: Antimalarial activity against Plasmodium berghei infected in NMRI mouse assessed as mean survival time at 30 mg/kg, po qd for 4 days starting 4 hrs post infection measured on 96 hrs post infection (reference value: 4 days); type: functional
[14] = system: Plasmodium berghei; assay: Antimalarial activity against Plasmodium berghei infected in NMRI mouse assessed as reduction in parasitemia at 30 mg/kg, po qd for 4 days starting 4 hrs post infection measured on 96 hrs post infection relative to control; type: functional; set-up: scale not given: the % may be the effect or the level left
[15] = system: Plasmodium falciparum; assay: Antimalarial activity against Plasmodium falciparum infected in SCID mouse engrafted with human erythrocytes assessed as reduction in parasitemia at 5 mg/kg, po qd for 4 days relative to control; type: functional; set-up: scale not given: the % may be the effect or the level left
[16] = system: Plasmodium falciparum; assay: Antimalarial activity against Plasmodium falciparum infected in SCID mouse engrafted with human erythrocytes assessed as reduction in parasitemia at 13 mg/kg, po qd for 4 days relative to control; type: functional; set-up: scale not given: the % may be the effect or the level left

O=C(CCC(c1ccc(F)c(F)c1)P(=O)(O)O)NO (stereo not given)
IC50 [1]: 0.65 µM | IC50 [2]: 0.0028 µM | IC50 [3]: 0.21 µM

CN(O)C(=O)CCC(c1ccc(F)c(F)c1)P(=O)(O)O (stereo not given)
Activity [4]: 57% | Activity [5]: 0% | IC50 [6]: > 1000 µM | selectivity ratio [7]: > 2500 | Activity [8]: 62% | IC50 [2]: 0.0034 µM | Survival [9]: 6.7 days | IC50 [3]: 0.083 µM | Survival [10]: 6 days

CN(O)C(=O)COC(c1ccc(F)c(F)c1)P(=O)(O)O (stereo not given)
IC50 [6]: > 1000 µM | selectivity ratio [7]: > 7690 | IC50 [2]: 0.012 µM | IC50 [3]: 0.52 µM

CC(=O)N(O)CCCP(=O)(OCOC(=O)C(C)(C)C)OCOC(=O)C(C)(C)C
IC50 [1]: 0.028 µM | IC50 [11]: 0.041 µM

CC(C)(C)C(=O)OCOP(=O)(CCCN(O)C=O)OCOC(=O)C(C)(C)C
IC50 [1]: 0.49 µM | IC50 [11]: 0.48 µM | IC50 [3]: 1.8 µM

CCCCOC(=O)OCOP(=O)(OCOC(=O)OCCCC)C(CCC(=O)NO)c1ccc(F)c(F)c1 (stereo not given)
IC50 [1]: 0.009 µM | IC50 [11]: 0.039 µM | IC50 [2]: > 1000 µM | IC50 [3]: 0.1 µM

CCCCOC(=O)OCOP(=O)(OCOC(=O)OCCCC)C(CCC(=O)N(C)O)c1ccc(F)c(F)c1 (stereo not given)
IC50 [1]: 0.005 µM | IC50 [6]: 190 µM | selectivity ratio [7]: 38000 | IC50 [11]: 0.013 µM | IC50 [2]: > 1000 µM

CCCCOC(=O)OCOP(=O)(OCOC(=O)OCCCC)C(OCC(=O)N(C)O)c1ccc(F)c(F)c1 (stereo not given)
IC50 [1]: 0.009 µM | IC50 [6]: 190 µM | selectivity ratio [7]: 21100 | IC50 [11]: 0.014 µM | IC50 [3]: 0.031 µM

CC(C)OC(=O)OCOP(=O)(OCOC(=O)OC(C)C)C(CCC(=O)NO)c1ccc(F)c(F)c1 (stereo not given)
IC50 [1]: 0.029 µM | IC50 [11]: 0.049 µM | IC50 [2]: > 1000 µM

CC(C)OC(=O)OCOP(=O)(OCOC(=O)OC(C)C)C(CCC(=O)N(C)O)c1ccc(F)c(F)c1 (stereo not given)
IC50 [1]: 0.007 µM | IC50 [11]: 0.008 µM | IC50 [2]: 887 µM

CC(C)OC(=O)OCOP(=O)(OCOC(=O)OC(C)C)C(OCC(=O)N(C)O)c1ccc(F)c(F)c1 (stereo not given)
IC50 [1]: 0.029 µM | IC50 [11]: 0.035 µM | IC50 [3]: 0.031 µM

CC(=O)ON(C)C(=O)CCC(c1ccc(F)c(F)c1)P(=O)(OCOC(=O)OC(C)C)OCOC(=O)OC(C)C (stereo not given)
IC50 [1]: 0.008 µM | IC50 [6]: 188 µM | selectivity ratio [7]: 23500 | IC50 [11]: 0.013 µM | IC50 [3]: 0.061 µM

CCOC(=O)ON(C)C(=O)CCC(c1ccc(F)c(F)c1)P(=O)(OCOC(=O)OC(C)C)OCOC(=O)OC(C)C (stereo not given)
IC50 [1]: 0.018 µM | IC50 [6]: 205 µM | selectivity ratio [7]: 11400 | IC50 [11]: 0.028 µM | IC50 [2]: > 1000 µM | IC50 [3]: 0.13 µM

CCNC(=O)ON(C)C(=O)CCC(c1ccc(F)c(F)c1)P(=O)(OCOC(=O)OC(C)C)OCOC(=O)OC(C)C (stereo not given)
IC50 [1]: 0.012 µM | IC50 [6]: 168 µM | selectivity ratio [7]: 14000 | IC50 [11]: 0.014 µM | IC50 [2]: > 1000 µM | Activity [12]: 0% | IC50 [3]: 0.072 µM

CC(C)OC(=O)OCOP(=O)(OCOC(=O)OC(C)C)C(CCC(=O)N(C)OC(=O)C(C)(C)C)c1ccc(F)c(F)c1 (stereo not given)
IC50 [1]: 0.034 µM | IC50 [11]: 0.043 µM | IC50 [2]: > 1000 µM | IC50 [3]: 0.22 µM

O[C@@H](c1cc(C(F)(F)F)nc2c(C(F)(F)F)cccc12)[C@H]1CCCCN1 (relative stereo) [(S,R)-MEFLOQUINE]
Survival [13]: 29 days | Activity [14]: 99.9%

C[C@H]1[C@H](OC(=O)CCC(=O)O)O[C@@H]2O[C@@]3(C)CC[C@H]4[C@H](C)CC[C@@H]1[C@@]24OO3 [ARTESUNATE]
Activity [15]: 90% | Activity [16]: 90% | Survival [13]: 10 days | Activity [14]: 99%

CCN(CC)CCCC(C)Nc1ccnc2cc(Cl)ccc12 (stereo not given) [CHLOROQUINE]
Activity [15]: 90% | Activity [16]: 90%

O=CN(O)CCCP(=O)(O)O [FOSMIDOMYCIN]
IC50 [2]: 0.16 µM | IC50 [3]: 1.3 µM

CC(=O)N(O)CCCP(=O)(O)O [FR-900098]
IC50 [1]: 0.16 µM | IC50 [11]: 0.16 µM | IC50 [2]: 0.015 µM | IC50 [3]: 0.35 µM
